# Assay results taken from ChEMBL document CHEMBL2380266, “1,4-Benzothiazine ATP-sensitive potassium channel openers: modifications at the C-2 and C-6 positions” (J Med Chem, 2013).
# Active and inactive are the calls of the source. The calls are words filed in the database; no cut-off is given here.
# What was measured:
# Aorta [1] = experiment: Vasorelaxant activity in Wistar rat endothelium-denuded aortic rings assessed as reduction of KCl-induced contraction; type: functional, tissue-based
# How it was run: (§1)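 Thoracic aortic rings from male Wistar rats (250−350 g), endothelium removed. Removal confirmed by <10% relaxation to 10 μM ACh. Rings contracted with 25 mM KCl; at plateau, test agent added cumulatively in 3-fold increasing concentrations. DMSO stocks (10 mM) diluted in water. Emax given as % of KCl tone; pIC50 is the half-reduction of tone; 5−10 experiments.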
# Aorta [2] = experiment: Vasorelaxant activity in Wistar rat endothelium-denuded aortic rings assessed as reduction of KCl-induced contraction in presence of glibenclamide; type: functional, tissue-based
# How it was run: (§2)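 Endothelium-denuded Wistar rat aortic rings; 1 μM glibenclamide added before the 25 mM KCl contraction, then test agent added cumulatively in 3-fold increasing concentrations. Vasorelaxation expressed as % of KCl-induced tone; pIC50 from the half-reduction of tone; 5−10 experiments.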
# Aorta [3] = experiment: Vasorelaxant activity in Wistar rat endothelium-denuded aortic rings assessed as reduction of KCl-induced contraction in presence of glibenclamide relative to control; type: functional; how it was run: as §2
# Aorta [4] = experiment: Vasorelaxant activity in Wistar rat endothelium-denuded aortic rings assessed as reduction of KCl-induced contraction relative to control; type: functional; how it was run: as §1
# Rattus norvegicus [5] = species: Rattus norvegicus; experiment: Activation of ATP-sensitive potassium channel in Wistar rat pancreatic islets assessed as reduction in high glucose-induced insulin secretion at 80 uM after 1 hr by radioimmunoassay in presence of glibenclamide
# How it was run: (§3)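 Islets from male Wistar rats (200−250 g), isolated by collagenase duct cannulation with density-gradient purification and cultured 24 h in RPMI (5.6 mM glucose). Ten islets per well were preincubated 30 min in KRH pH 7.4 with 2.8 mM glucose and 1% BSA, then incubated 1 h with 16.7 mM glucose ± glibenclamide 1 μM. Released insulin was measured by RIA, at least five replicas.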
# Rattus norvegicus [6] = species: Rattus norvegicus; experiment: Activation of ATP-sensitive potassium channel in Wistar rat pancreatic islets assessed as reduction in high glucose-induced insulin secretion at 80 uM after 1 hr by radioimmunoassay; how it was run: as §3
# Homo sapiens [7] = species: Homo sapiens; experiment: Activation of ATP-sensitive potassium channel in human aortic smooth muscle cells assessed as membrane hyperpolarization at 0.1 to 100 uM by DiBAC4(3) dye-based spectrofluorimetric analysis relative to LCRK
# How it was run: (§4)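 HASMCs grown in medium 231 with SMGS at 37 °C, 5% CO2, seeded on gelatin 24 h before use. Loaded 1 h with 2.5 μM DiBAC4(3) in HEPES buffer pH 7.4 at room temperature. Fluorescence read at ex 488 / em 520 nm before and after compound. Relative fluorescence decrease (Ft−F0)/F0 expressed as % of the 100 μM LCRK effect. pEC50 derived; six replicates.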
# Aorta [8] = experiment: Vasorelaxant activity in Wistar rat endothelium-denuded aortic rings relative to LCRK; type: functional; how it was run: as §1
# Homo sapiens [9] = species: Homo sapiens; experiment: Activation of ATP-sensitive potassium channel in human aortic smooth muscle cells assessed as membrane hyperpolarization at 10 uM by DiBAC4(3) dye-based spectrofluorimetric analysis in presence of glibenclamide
# How it was run: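 Same DiBAC4(3) setup in HASMCs (2.5 μM dye, 1 h loading, pH 7.4, ex 488 / em 520 nm). Glibenclamide was added 10 min before the test agent. Relative fluorescence decrease expressed as % of the 100 μM LCRK maximal effect; six replicates.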
# [10] = (§5) Activation of ATP-sensitive potassium channel in human aortic smooth muscle cells assessed as membrane hyperpolarization by DiBAC4(3) dye-based spectrofluorimetric analysis; how it was run: as §4
# Homo sapiens [11] = species: Homo sapiens; experiment: as §5; how it was run: as §4
# Rattus norvegicus [12] = species: Rattus norvegicus; experiment: Activation of ATP-sensitive potassium channel in Wistar rat pancreatic islets assessed as reduction in high glucose-induced insulin secretion after 1 hr by radioimmunoassay
# How it was run: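 Islets from male Wistar rats (200−250 g), collagenase isolation, cultured 24 h in RPMI (5.6 mM glucose). Batches of 10 islets preincubated 30 min in KRH pH 7.4 with 2.8 mM glucose and 1% BSA, then incubated 1 h with 2.8 or 16.7 mM glucose ± test agent at 1 to 1000 nM. Released insulin measured by RIA. At least five replicas.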
Structure (SMILES),IC50 (Aorta [1]),IC50 (Aorta [2]),Activity (Rattus norvegicus [5]),Activity (Rattus norvegicus [6]),Emax (Homo sapiens [7]),Activity (Homo sapiens [9]),EC50 [10],Activity (Homo sapiens [11]),Activity (Rattus norvegicus [12]),Emax (Aorta [3]),Emax (Aorta [4]),Ratio (Aorta [8])
O=C1CCC=C1N1CCSc2ccc(C(F)(F)F)cc21,537 nM,23400 nM,,,,,,,,64%,94%,
CC1=Nc2ccc(Cl)cc2S(=O)(=O)N1,,,inactive,Active,,,,,,,,
CC1(C)CSc2ccc(C(F)(F)F)cc2N1C1=CCCC1=O,66.1 nM,,,,,,,,,,89%,
CC1(C)CN(C2=CCCC2=O)c2cc(C(F)(F)F)ccc2S1,0.0417 nM,8.32 nM,,,,,,,,96%,92%,
CC(C)CN(CC(C)C)S(=O)(=O)c1ccc2c(c1)N(C1=CCCC1=O)CC(C)(C)S2,794 nM,,,,,,,,,,85%,
CC1CN(C2=CCCC2=O)c2cc(C(F)(F)F)ccc2S1 (stereo not given),8.32 nM,708 nM,,,106%,inactive,135 nM,Dose-dependent effect,,63%,94%,10
CC1(C)Oc2ccc(C#N)cc2[C@@H](N2CCCC2=O)[C@@H]1O [LEVCROMAKALIM],324 nM,2510 nM,,,,inactive,5370 nM,,,93%,99%,

# Further lines, with some results ahead:
IC50 (Aorta [1]),IC50 (Aorta [2]),Activity (Rattus norvegicus [5]),Activity (Rattus norvegicus [6]),Emax (Homo sapiens [7]),Activity (Homo sapiens [9]),EC50 [10],Activity (Homo sapiens [11]),Activity (Rattus norvegicus [12]),Structure (SMILES),Emax (Aorta [3]),Emax (Aorta [4]),Ratio (Aorta [8])
1.45 nM,56.2 nM,,,103%,inactive,117 nM,Dose-dependent effect,inactive,CC(=O)c1ccc2c(c1)N(C1=CCCC1=O)CC(C)(C)S2,77%,88%,100
155 nM,6460 nM,,,98%,inactive,7410 nM,Dose-dependent effect,inactive,CCc1ccc2c(c1)N(C1=CCCC1=O)CC(C)(C)S2,69%,97%,
724 nM,20900 nM,,,,,,,,CC1(C)CN(C2=CCCC2=O)c2ccccc2S1,61%,90%,
933 nM,19500 nM,,,,,,,,Cc1ccc2c(c1)N(C1=CCCC1=O)CC(C)(C)S2,78%,89%,
3980 nM,,,,,,,,,CC1(C)CN(C2=CCCC2=O)c2cc(N)ccc2S1,,96%,
6610 nM,,,,,,,,,CC(=O)Nc1ccc2c(c1)N(C1=CCCC1=O)CC(C)(C)S2,,97%,
